Published values from different studies.
Each line is one published result; the experiments were not run side by side.
Toll-like receptor 1/2: Toll-like receptor 1/2 (Homo sapiens, UniProt O60603+Q15399)
RORC: Nuclear receptor ROR-gamma (RORC, Homo sapiens, UniProt P51449)
Chymotrypsinogen A: Chymotrypsinogen A (Bos taurus, UniProt P00766)

CNc1ccc([N+](=O)[O-])cc1-n1cnc(-c2ccc(C(C)(C)C)cc2)c1 — EC50 (Toll-like receptor 1/2; reporter gene, agonist): 150 nM
Cc1cnc(-c2ccc(-c3ccc(NC(=O)Nc4c(F)cc(F)cc4F)cc3F)c3c2C(=O)NC3)[nH]1 — IC50 (Serine/threonine-protein kinase 24 (STK24, Homo sapiens, UniProt Q9Y6E0); enzyme activity, inhibitor): 41.5 nM
O=C(CCn1cc(CN2CCN(c3cc4c(cc3F)c(=O)c(C(=O)O)cn4C3CC3)CC2)nn1)Nc1ccc(S[C@@H]2O[C@H](CO)[C@H](O)[C@H](O)[C@H]2O)cc1 — Ki (PA-I galactophilic lectin (lecA, Pseudomonas aeruginosa, UniProt Q05097); ligand displacement, FP): 4290 nM
O=S(=O)(c1cccc(C(F)(F)F)c1)N1CCc2ccc(OCc3c(Cl)ccnc3Cl)cc21 — IC50 (RORC; ligand displacement, radioligand): 78 nM
OC[C@@H]1[C@@H](O)[C@H](O)[C@@H](O)[C@@H]2O[C@H]12 — IC50 (Beta-glucosidase (GBA2, Homo sapiens, UniProt Q9HCG7); enzyme activity, inhibitor; pH 5.5, lysate): 350 nM
CNc1ccc([N+](=O)[O-])cc1-n1cnc(-c2cc(F)c(F)cc2F)c1 — EC50 (Toll-like receptor 1/2; reporter gene, agonist): > 100000 nM
CC[C@H](C)[C@H](NC(=O)[C@H](Cc1ccccc1)NC(=O)[C@H](CCC(=O)O)NC(=O)[C@H](CCCCN)NC(=O)[C@H](C)NC(=O)[C@H](C)NC(=O)[C@H](CCC(N)=O)NC(=O)CNC(=O)[C@H](CCC(=O)O)NC(=O)[C@H](CC(C)C)NC(=O)[C@H](Cc1ccc(O)cc1)NC(=O)[C@H](CO)NC(=O)[C@H](CO)NC(=O)[C@@H](NC(=O)[C@H](CC(=O)O)NC(=O)[C@H](CO)NC(=O)[C@@H](NC(=O)[C@H](Cc1ccccc1)NC(=O)[C@@H](NC(=O)CNC(=O)[C@H](CCC(=O)O)NC(=O)[C@H](C)NC(=O)[C@@H](N)Cc1c[nH]cn1)[C@@H](C)O)[C@@H](C)O)C(C)C)C(=O)N[C@@H](C)C(=O)N[C@@H](Cc1c[nH]c2ccccc12)C(=O)N[C@@H](CC(C)C)C(=O)N[C@H](C(=O)N[C@@H](CCCCN)C(=O)NCC(=O)N[C@@H](CCCN=C(N)N)C(=O)NCC(=O)O)C(C)C — EC50 (Gastric inhibitory polypeptide receptor (Mus musculus, UniProt Q0P543); reporter gene, agonist, luciferase): > 1000 nM
CNc1ccc([N+](=O)[O-])cc1-n1cnc(-c2ccc(C3CCCCC3)cc2)c1 — EC50 (Toll-like receptor 1/2; reporter gene, agonist): 120 nM
CCCC[C@H](NC(=O)[C@H](CCCCN)NC(=O)[C@H](CO)NC(=O)[C@H](CO)NC(=O)OCc1ccccc1)C(=O)N[C@@H](Cc1ccccc1)B(O)O — Ki (Chymotrypsinogen A; enzyme activity, inhibitor, fluorescence): 18.1 nM
CNc1ccc([N+](=O)[O-])cc1-n1cnc(-c2ccc(-c3ccccc3)cc2)c1 — EC50 (Toll-like receptor 1/2; reporter gene, agonist): 84.7 nM
CCCC[C@H](NC(=O)[C@H](CCC(N)=O)NC(=O)[C@H](CO)NC(=O)[C@H](Cc1ccccc1)NC(=O)CCCCCNC(=O)c1ccc(I)cc1)C(=O)N[C@@H](CCCBr)B(O)O — Ki (Chymotrypsinogen A; enzyme activity, inhibitor, fluorescence): 653 nM
CNc1nc(I)nc2c1ncn2[C@H]1C[C@H](OP(=O)(O)O)[C@]2(COP(=O)(O)O)C[C@H]12 — Kb (P2Y purinoceptor 1 (Rattus norvegicus, UniProt P49651); calcium signal, antagonist): 5.4 nM
O=S(=O)(c1cccc(Cl)c1)N1CCc2ccc(OCc3c(F)cccc3Cl)cc21 — IC50 (RORC; ligand displacement, radioligand): 370 nM
